Measured values taken from ChEMBL document CHEMBL4732018, “Design, synthesis, and biological evaluation of pyrazole-linked aloe emodin derivatives as potential anticancer agents” (RSC Med Chem, 2021).
Calls of active or inactive are those of the source. No cut-off for these calls is given here.

Assays:
[1] = tested on: HepG2; test: Anticancer activity against human HepG2 cells assessed as cell growth inhibition measured after 48 hrs by MTT assay; format: functional, cell-based; details: HepG2, 48 h
Procedure, shortened: (§1)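 MTT test on ATCC lines grown in RPMI with 10% FBS and antibiotic/antimycotic at 37 °C in 5% CO₂. Cells were seeded at 4 x 10^3/well and treated for 48 h at 2.5, 5, 10 and 20 µM, from DMSO stocks diluted in medium. MTT (10 mg/mL stock) was then added for 3 h and absorbance read at 540 nm. IC50 derived; three independent experiments.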

[2] = tested on: HEK293; test: Cytotoxicity against human HEK293 cells assessed as cell growth inhibition measured after 48 hrs by MTT assay; format: cell-based; details: HEK293, 48 h; procedure, shortened: as §1
[3] = tested on: B16-F10; test: Anticancer activity against mouse B16-F10 cells assessed as cell growth inhibition measured after 48 hrs by MTT assay; format: functional, cell-based; details: B16-F10, 48 h; procedure, shortened: as §1
[4] = tested on: MCF7; test: Anticancer activity against human MCF-7 cells assessed as cell growth inhibition measured after 48 hrs by MTT assay; format: functional, cell-based; details: MCF7, 48 h; procedure, shortened: as §1
[5] = tested on: MDA-MB-231; test: Anticancer activity against human MDA-MB-231 cells assessed as cell growth inhibition measured after 48 hrs by MTT assay; format: functional, cell-based; details: MDA-MB-231, 48 h; procedure, shortened: as §1
[6] = tested on: MDA-MB-231; test: Induction of apoptosis in human MDA-MB-231 cells assessed as increase in caspase 2 activity at 5 to 20 uM pretreated for 48 hrs followed by VDVAD-pNA substrate addition for 2 hrs by colorimetric analysis; format: functional, cell-based; details: dose 5-20 µM, time 50.0 hrs
Procedure, shortened: (§2)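 Colorimetric caspase kit. MDA-MB-231 cells were cultured 24 h, then treated at 0, 5, 10 and 20 µM for 48 h. Lysates were mixed with reaction buffer containing 10 mM DTT. pNA substrate was added at 4 mM final (VDVAD for caspase-2, DEVD for caspase-3, VEID for caspase-6) and incubated 2 h at 37 °C. Absorbance read at 405 nm; triplicate, mean ± SD.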

[7] = tested on: MDA-MB-231; test: Induction of apoptosis in human MDA-MB-231 cells assessed as increase in caspase 6 activity at 5 to 20 uM pretreated for 48 hrs followed by VEID-pNA substrate addition for 2 hrs by colorimetric analysis; format: functional, cell-based; details: dose 5-20 µM, time 50.0 hrs; procedure, shortened: as §2
[8] = tested on: MDA-MB-231; test: Induction of apoptosis in human MDA-MB-231 cells assessed as early apoptotic cells at 10 uM measured after 24 hrs by Annexin V-FITC/PI staining based flow cytometric analysis (reference value: 6.73 %); format: functional
[9] = tested on: MDA-MB-231; test: Induction of cell cycle arrest in human MDA-MB-231 cells assessed as accumulation at sub G0 phase at 5 uM measured after 24 hrs by PI staining based flow cytometry (reference value: 1.33 %); format: functional
[10] = tested on: MDA-MB-231; test: Induction of apoptosis in human MDA-MB-231 cells assessed as early apoptotic cells at 5 uM measured after 24 hrs by Annexin V-FITC/PI staining based flow cytometric analysis (reference value: 6.73 %); format: functional
[11] = tested on: MDA-MB-231; test: Induction of cell cycle arrest in human MDA-MB-231 cells assessed as accumulation at G2/M phase at 20 uM measured after 24 hrs by PI staining based flow cytometry (reference value: 4.31 %); format: functional
[12] = tested on: MDA-MB-231; test: Induction of cell cycle arrest in human MDA-MB-231 cells assessed as accumulation at sub G0 phase at 10 uM measured after 24 hrs by PI staining based flow cytometry (reference value: 1.33 %); format: functional
[13] = tested on: MDA-MB-231; test: Induction of apoptosis in human MDA-MB-231 cells assessed as increase in caspase 3 activity at 5 to 20 uM pretreated for 48 hrs followed by DEVD-pNA substrate addition for 2 hrs by colorimetric analysis; format: functional, cell-based; details: dose 5-20 µM, time 50.0 hrs; procedure, shortened: as §2
[14] = tested on: MDA-MB-231; test: Induction of apoptosis in human MDA-MB-231 cells assessed as increase in caspase 8 activity at 5 to 20 uM pretreated for 48 hrs followed by IETD-pNA substrate addition for 2 hrs by colorimetric analysis; format: functional, cell-based; details: dose 5-20 µM, time 50.0 hrs
[15] = tested on: MDA-MB-231; test: Induction of cell cycle arrest in human MDA-MB-231 cells assessed as accumulation at G0/G1 phase at 5 uM measured after 24 hrs by PI staining based flow cytometry (reference value: 76.36 %); format: functional
[16] = tested on: MDA-MB-231; test: Induction of membrane disintegrity in human MDA-MB-231 cells assessed as increase in LDH release at 2.5 to 20 uM incubated for 48 hrs by LDH leakage assay; format: functional, cell-based; details: dose 2.5-20 µM
Procedure, shortened: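 Extracellular LDH kit assay. Cells were seeded at 4 x 10^3/well and treated 48 h at various concentrations. 20 µL of culture supernatant was assayed with absorbance at 450 nm. Results are expressed as % LDH leakage relative to untreated control cells; triplicate, mean ± SD.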

[17] = tested on: MDA-MB-231; test: Induction of apoptosis in human MDA-MB-231 cells assessed as increase in caspase 9 activity at 5 to 20 uM pretreated for 48 hrs followed by LEHD-pNA substrate addition for 2 hrs by colorimetric analysis; format: functional, cell-based; details: dose 5-20 µM, time 50.0 hrs
[18] = tested on: MDA-MB-231; test: Induction of apoptosis in human MDA-MB-231 cells assessed as late apoptotic cells at 20 uM measured after 24 hrs by Annexin V-FITC/PI staining based flow cytometric analysis; format: functional
[19] = tested on: MDA-MB-231; test: Induction of apoptosis in human MDA-MB-231 cells assessed as late apoptotic cells at 5 uM measured after 24 hrs by Annexin V-FITC/PI staining based flow cytometric analysis; format: functional
[20] = tested on: MDA-MB-231; test: Induction of cell cycle arrest in human MDA-MB-231 cells assessed as accumulation at G1/S phase at 5 uM measured after 24 hrs by PI staining based flow cytometry (reference value: 19.33 %); format: functional
[21] = tested on: MDA-MB-231; test: Induction of cell cycle arrest in human MDA-MB-231 cells assessed as accumulation at G1/S phase at 20 uM measured after 24 hrs by PI staining based flow cytometry (reference value: 19.33 %); format: functional
[22] = tested on: MDA-MB-231; test: Induction of cell cycle arrest in human MDA-MB-231 cells assessed as accumulation at G2/M phase at 10 uM measured after 24 hrs by PI staining based flow cytometry (reference value: 4.31 %); format: functional
[23] = tested on: MDA-MB-231; test: Induction of cell cycle arrest in human MDA-MB-231 cells assessed as accumulation at sub G0 phase at 20 uM measured after 24 hrs by PI staining based flow cytometry (reference value: 1.33 %); format: functional
[24] = tested on: MDA-MB-231; test: Induction of apoptosis in human MDA-MB-231 cells assessed as late apoptotic cells at 10 uM measured after 24 hrs by Annexin V-FITC/PI staining based flow cytometric analysis; format: functional
[25] = tested on: MDA-MB-231; test: Induction of cell cycle arrest in human MDA-MB-231 cells assessed as accumulation at G1/S phase at 10 uM measured after 24 hrs by PI staining based flow cytometry (reference value: 19.33 %); format: functional
[26] = tested on: MDA-MB-231; test: Induction of apoptosis in human MDA-MB-231 cells assessed as early apoptotic cells at 20 uM measured after 24 hrs by Annexin V-FITC/PI staining based flow cytometric analysis (reference value: 6.73 %); format: functional
[27] = tested on: MDA-MB-231; test: Induction of cell cycle arrest in human MDA-MB-231 cells assessed as accumulation at G0/G1 phase at 10 uM measured after 24 hrs by PI staining based flow cytometry (reference value: 76.36 %); format: functional
[28] = tested on: MDA-MB-231; test: Induction of cell cycle arrest in human MDA-MB-231 cells assessed as accumulation at G2/M phase at 5 uM measured after 24 hrs by PI staining based flow cytometry (reference value: 4.31 %); format: functional
[29] = tested on: MDA-MB-231; test: Induction of cell cycle arrest in human MDA-MB-231 cells assessed as accumulation at G0/G1 phase at 20 uM measured after 24 hrs by PI staining based flow cytometry (reference value: 76.36 %); format: functional

Row | SMILES | IC50 [1] [µM] | IC50 [2] [µM] | IC50 [3] [µM] | IC50 [4] [µM] | IC50 [5] [µM] | Activity [6] | Activity [7] | Activity [8] [%] | Activity [9] [%] | Activity [10] [%] | Activity [11] [%] | Activity [12] [%] | Activity [13] | Activity [14] | Activity [15] [%] | Activity [16] | Activity [17] | Activity [18] [%] | Activity [19] [%] | Activity [20] [%] | also measured
1 | CCOC(=O)c1c(-c2cc(O)c3c(c2)C(=O)c2cccc(O)c2C3=O)nn(-c2ccc(C(C)C)cc2)c1C(=O)OCC | 3.35 | 9.32 | 1.15 | 0.87 | 4.46 | – | – | – | – | – | – | – | – | – | – | – | – | – | – | – | –
2 | CCOC(=O)c1c(-c2cc(O)c3c(c2)C(=O)c2cccc(O)c2C3=O)nn(-c2cccc(C)c2)c1C(=O)OCC | 1.15 | 1.12 | 3.46 | 6.35 | 0.99 | – | – | – | – | – | – | – | – | – | – | – | – | – | – | – | –
3 | COC(=O)c1c(-c2cc(O)c3c(c2)C(=O)c2cccc(O)c2C3=O)nn(-c2ccc(C)cc2)c1C(=O)OC | 5.62 | 30.1 | 9.57 | 0.99 | 1.32 | Active | Active | 16.43 | 3.22 | 38.3 | 12.33 | 8.2 | Active | Active | 57.25 | Active | Active | 71.81 | 19 | 36.97 | Activity [21]: 17.85%; Activity [22]: 4.54%; Activity [23]: 25.8%; Activity [24]: 38.13%; Activity [25]: 32.1%; Activity [26]: 12.47%; Activity [27]: 63.3%; Activity [28]: 5.77%; Activity [29]: 69.82%
4 | CCOC(=O)c1c(-c2cc(O)c3c(c2)C(=O)c2cccc(O)c2C3=O)nn(-c2ccc(Br)cc2)c1C(=O)OCC | 1.26 | 9.07 | 8.15 | 8.98 | 2.16 | – | – | – | – | – | – | – | – | – | – | – | – | – | – | – | –
5 | COC(=O)c1c(-c2cc(O)c3c(c2)C(=O)c2cccc(O)c2C3=O)nn(-c2ccc(C(C)C)cc2)c1C(=O)OC | 3.99 | 21.2 | 6.06 | 2.68 | 1.66 | Active | Active | 38.08 | 5.66 | 20.55 | 0 | 10.87 | Active | Active | 77.2 | Active | Active | 50.45 | 17.43 | 22.19 | Activity [21]: 25.8%; Activity [22]: 0.05%; Activity [23]: 61.45%; Activity [24]: 14.24%; Activity [25]: 34.14%; Activity [26]: 35.34%; Activity [27]: 65.81%; Activity [28]: 0.62%; Activity [29]: 74.2%
